From PubChem BioAssay

Assay: yeast TOR pathway reporter LAP4-GFP change – cell-based, cherry picks, flow cytometry, mother/daughter gates, confirmation (AID 2271);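 further: ratio of sample to DMSO plate mean so 100% equals DMSO level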
Conditions: S. cerevisiae LAP4-GFP strain, 3 h, measured here: mother cell gate response, at 10 µM, stronger effect = higher value, 100 means same as DMSO control
Outline: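 System: Alexa 633-stained baker's yeast GFP-fusion strain; quantity: 0.2 OD600 cells; timing: compound exposure 3 h at 30 °C, end-over-end rotation; detection: HT flow cytometry, GFP fluorescence channel; measure: per-gate (all, mother, daughter) GFP response vs DMSO; control set: DMSO-only negative wells, rapamycin 400 ng/mL positive wells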

SMILES | GFP response relative to DMSO
COc1ccc(COC(=O)c2n[nH]c3ccccc23)cc1F | 99.3%
CCCc1cc(N2CCN(c3ccccn3)CC2)n2nc(C)c(-c3ccccc3)c2n1 | 140%
O=C1c2ccccc2C2=Nc3ccccc3SC(c3cccc(F)c3)C12 (stereo not drawn) | 102%
CCOC(=O)COc1c(Cl)cc(/C=C2\N=C(C)OC2=O)cc1OC | 113%
Cc1nn2c(N3CCN(C(=O)c4ccco4)CC3)cc(C(C)(C)C)nc2c1-c1ccccc1 | 92.9%
Cc1ccc(S(=O)(=O)N(CC(=O)NCc2ccncc2)Cc2ccccc2F)cc1 | 97.2%
Cc1ccc(N2C(=O)C3C4C=CC(CNC(=S)Nc5ccc(F)cc5)(O4)C3C2=O)cc1 (stereo not drawn) | 103%
COc1ccc(CC(=O)Oc2ccccc2C)cc1 | 98.5%
Cc1cc(C=C2C(=O)c3ccccc3C2=O)c(C)n1-c1cccc(C(=O)O)c1 | 95.1%
CC(C)c1ccc2c(c1)C1(NN=C(c3ccccc3)S1)C(=O)N2 (stereo not drawn) | 98.3%
O=C(N/N=C\c1ccc(F)cc1)c1cc(OCC(F)(F)F)ccc1OCC(F)(F)F | 99.5%
Cc1cc(NCCCN2CCOCC2)n2ncc(-c3ccccc3)c2n1 | 98.3%
COc1cc(NC(C)=O)ccc1NC(=O)c1cc2ccccc2o1 | 96.2%
COc1ccc(CCN2C(=O)c3cccc4cccc(c34)C2=O)cc1OC | 97.3%
CN(O)/C=c1/ccc2c(n1)C(=O)C=CC=2 | 188%
C/C(=N\NC(=O)c1ccc(Cl)c(Cl)c1)c1cccc(NC(=O)C(C)C)c1 | 94.6%
Cc1ccc(-c2ccc(/C=N/NC(N)=S)o2)cc1 | 115%
CC(C)(C)c1ccc(C(=O)N/N=C/c2cccc(Cl)c2)cc1 | 102%
